Assay results taken from PMC6568317 (ACS chemical biology, 2017).

Tests used:
[1] = molecular target: T1, human orotate phosphoribosyltransferase (HsOPRT) (Homo sapiens, UniProt P11172); experiment: HsOPRT inhibition assay; assay type: biochemical; conditions: for inhibition of HsOPRT: at D-DIAB or L-DIAB concentrations of 200 μM
T1 sequence (P11172 1-214 limits assumed): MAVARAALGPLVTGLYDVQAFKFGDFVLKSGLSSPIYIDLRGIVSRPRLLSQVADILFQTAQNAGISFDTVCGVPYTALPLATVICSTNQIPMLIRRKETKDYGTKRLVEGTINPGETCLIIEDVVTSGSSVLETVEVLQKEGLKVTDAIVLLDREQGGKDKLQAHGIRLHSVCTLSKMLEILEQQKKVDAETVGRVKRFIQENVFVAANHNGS
Method in brief: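 Human OPRT, 200 nM, at 25 °C in 50 mM Tris-HCl pH 8.0 with 5 mM MgCl₂. Substrates are 500 μM orotidine 5′-monophosphate and 1 mM pyrophosphate, with bis-phosphate iminoaltritol test compound present. Reaction followed by absorbance at 266 nm. Ki derived from initial rates measured in triplicate.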

[2] = molecular target: T2, Plasmodium falciparum orotate phosphoribosyltransferase (PfOPRT) (Plasmodium falciparum, UniProt Q8I3Y0); experiment: PfOPRT inhibition assay; assay type: biochemical
T2 sequence (Q8I3Y0 1-281): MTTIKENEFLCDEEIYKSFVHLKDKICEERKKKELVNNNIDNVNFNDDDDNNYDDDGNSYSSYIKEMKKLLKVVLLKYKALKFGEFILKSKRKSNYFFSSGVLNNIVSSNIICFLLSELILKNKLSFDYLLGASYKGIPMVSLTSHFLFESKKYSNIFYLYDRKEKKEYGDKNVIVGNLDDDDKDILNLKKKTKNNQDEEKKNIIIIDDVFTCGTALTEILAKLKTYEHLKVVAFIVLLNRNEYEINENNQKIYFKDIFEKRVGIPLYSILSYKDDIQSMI

[3] = molecular target: T3, Saccharomyces cerevisiae adenine phosphoribosyltransferase (ScAPRT) (Saccharomyces cerevisiae, UniProt P49435); experiment: ScAPRT inhibition assay; assay type: biochemical
T3 sequence (P49435 1-187): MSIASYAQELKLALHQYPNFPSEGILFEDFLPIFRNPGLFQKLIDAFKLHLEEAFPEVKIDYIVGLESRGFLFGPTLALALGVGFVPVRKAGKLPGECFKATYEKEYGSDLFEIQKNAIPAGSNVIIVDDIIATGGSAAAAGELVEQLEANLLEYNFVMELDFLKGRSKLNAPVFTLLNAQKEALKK

[4] = molecular target: T3, Saccharomyces cerevisiae adenine phosphoribosyltransferase (ScAPRT); conditions: read-out: KM for PRPP (ScAPRT); previously reported substrate KM; cited from earlier work

selectivity for D-DIAB over L-DIAB in PfOPRT inhibition ([2]; ratio of Ki values, Table 1) | SMILES | Ki [1] | inhibition of HsOPRT [1] | Ki [2] | Ki [3] | Km [4]
– | O=P(O)(O)OC[C@H]1N[C@H](COP(=O)(O)O)[C@@H](O)[C@H]1O (stereo in doubt) [L-DIAB, L-2,5-dideoxy-2,5-imino-altritol 1,6-bisphosphate] | > 200 µM | no apparent inhibition | 103 ± 17 µM | 14.9 ± 2.9 µM | –
3 fold | O=P(O)(O)OC[C@H]1N[C@H](COP(=O)(O)O)[C@@H](O)[C@@H]1O [D-DIAB, D-2,5-dideoxy-2,5-imino-altritol 1,6-bisphosphate] | – | no apparent inhibition | – | – | –
– | O=P(O)(O)OC[C@H]1O[C@H](OP(=O)(O)OP(=O)(O)O)[C@H](O)[C@@H]1O [PRPP, 5-phospho-α-D-ribosyl 1-pyrophosphate] | – | – | – | – | 20 µM
